Data set [1] in a line: Ability to block cleavage of C/CGG site in HpaII enzyme with the light activated test compound/DNA ratio 1:8(no. of sites=26); += light activation. In short, it runs like this:
(§1)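 pBR322 plasmid mixed with drug at 0.015, 0.12 or 0.48 mM (drug:DNA 1:8, 1:1 or 4:1), equilibrated on ice 30 min in the dark in 5 mM potassium phosphate pH 5.5, then irradiated 1 h with a medium-pressure Hg lamp (<340 nm filtered); dark set kept as control. Digested overnight with 10× excess enzyme plus DTT; fragments resolved on 1.2% agarose in TBE.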

Data set [2] can be described thus: Mutation frequency for L5178Y cells was evaluated at dose 0.005 mg/mL in dark condition (expt-II). It counts as functional, Mus musculus. In short, it runs like this: (§2)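 L5178Y suspension cells (3 × 10^6/mL, 5% CO2, 37 °C, shaking) exposed 20 h without activating enzyme; light arm irradiated 6.5 min (Hg lamp, <340 nm filtered). Cells washed, grown 24 h more and kept at 3 × 10^5/mL. Viability from 200 cells in soft agar; TFT (0.1 mg/mL) resistant colonies from 10^6 cells in triplicate dishes, counted at 10 days.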

Data set [3] can be described thus: Viability of L5178Y cells was evaluated at dose 0.005 mg/mL in light-I condition (expt-I). It counts as functional, Mus musculus. The essentials:
(§3)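 L5178Y cells were exposed for 20 h at 3 × 10^6 cells/mL. Light arms then received 6.5 min of Hg-lamp irradiation filtered to remove light below 340 nm. Cells were washed twice in Fischer's medium, grown a further 24 h and held at 3 × 10^5 cells/mL. For viability, 200 cells were plated in soft-agar cloning medium in triplicate dishes, and colonies were counted by an automated counter after 10 days.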

The nature of data set [4]: Ability to block cleavage of GG/CC site in HaeIII enzyme with the light activated test compound/DNA ratio 1:8(no. of sites=22); += light activation. In short, it runs like this:
as §1

Data set [5] is described as follows: Mean value of mutation induction for L5178Y cells was evaluated at dose 0.005 mg/mL in light condition (expt-II). The class given is functional, Mus musculus. The essentials:
as §2

Data set [6] can be described thus: Ability to block cleavage of AG/CT site in AluI enzyme with the light activated test compound, DNA ratio 4(no. of sites=16); += light activation. The essentials: as §1
Data set [7] is described as follows: Mean value of mutation induction for L5178Y cells was evaluated at dose 0.005 mg/mL in dark condition (expt-II). It counts as functional, Mus musculus. The essentials:
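L5178Y cells in suspension culture, gassed with 5% CO2 in air, shaken at 150 rpm, 37 °C. Cells at 3 × 10^6/mL were dosed for 20 h, unirradiated and without activating enzyme, then washed twice in Fop and grown 24 h more. TFT-resistant mutants came from 10^6 cells plated in three dishes of cloning medium with 0.1 mg/mL TFT, colonies counted at 10 days; frequency expressed ×10^6.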

Data set [8] is described as follows: Ability to block cleavage of GCC/GGC site in NaeI enzyme with the light activated test compound/DNA ratio 1:8(no. of sites=4); += light activation. In short, it runs like this: as §1
Data set [9] is described as follows: Relative toxicity against mammalian L5178Y cells at dose 0.008 mg/mL in dark-2 condition (expt-I). It counts as functional, Mus musculus. Conditions: in the assay text read “0.008 µg/mL” for “0.008 mg/mL”. In short, it runs like this: (§4)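 L5178Y mouse cells in suspension, 3 × 10^6 cells/mL, were exposed for 20 h at 37 °C in a shaker at 150 rpm under 5% CO2, without an activating enzyme. Light arms were irradiated for 6.5 min with a medium-pressure Hg lamp filtered to remove light below 340 nm; dark arms were not. Toxicity was taken as the Coulter-counted density of treated cells versus solvent control.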

A short description of data set [10]: Half-life was evaluated in water in the absence of light. It counts as ADME.
The nature of data set [11]: Ability to block cleavage of TTT/AAA site in DraI enzyme with the light activated test compound/DNA ratio 4(no. of sites=3); += light activation. In short, it runs like this:
as §1

The nature of data set [12]: Ability to block cleavage of GG/CC site in HaeIII enzyme with the light activated test compound/DNA ratio 4(no. of sites=22); += light activation. In short, it runs like this:
as §1

A short description of data set [13]: Ability to block cleavage of […] site in NciI enzyme with the light activated test compound/DNA ratio 1(no. of sites=10); += light activation. In short, it runs like this: as §1
Data set [14] in a line: Ability to block cleavage of G/GNCC site in Restriction endonuclease Sau961 with the light activated test compound/DNA ratio 4(no. of sites=15); += light activation. The essentials:
as §1

Data set [15] in a line: Ability to block cleavage of TTT/AAA site in DraI enzyme with the light activated test compound/DNA ratio 1(no. of sites=3); += light activation. In short, it runs like this:
as §1

Data set [16] can be described thus: Relative mutation induction for L5178Y cells was evaluated at dose 0.005 mg/mL in dark-I condition (expt-I). The class given is functional, Mus musculus. The essentials:
as §2

Data set [17] is described as follows: Relative toxicity against mammalian L5178Y cells at dose 0.005 mg/mL in dark condition (expt-II). The class given is functional, Mus musculus. The essentials:
as §4

The nature of data set [18]: Ability to block cleavage of G/ANTC site in Hinf1 enzyme with the light activated test compound/DNA ratio 1(no. of sites=10); += light activation. The essentials: as §1
Data set [19] can be described thus: Ability to block cleavage of […] site in NciI enzyme with the light activated test compound/DNA ratio 1:8(no. of sites=10); += light activation. The essentials:
as §1

Data set [20] in a line: Viability of L5178Y cells was evaluated at dose 0.005 mg/mL in dark-I condition (expt-I). The class given is functional, Mus musculus. In short, it runs like this:
as §3

Data set [21] can be described thus: Mean value of mutation induction for L5178Y cells was evaluated at dose 0.008 mg/mL in dark-II condition (expt-I). The class given is functional, Mus musculus. The essentials: as §2
A short description of data set [22]: Induction frequency for L5178Y cells was evaluated at dose 0.005 mg/mL in dark condition (expt-II). It counts as functional, Mus musculus. In short, it runs like this:
as §2

Data set [23] in a line: Mutation frequency for L5178Y cells was evaluated at dose 0.005 mg/mL in light condition (expt-II). It counts as functional, Mus musculus. The essentials:
as §2

This is an account of results in ChEMBL document CHEMBL1124747, “Properties of the nucleic acid photoaffinity labeling agent 3-azidoamsacrine” (J Med Chem, 1990).

`COc1cc(NS(C)(=O)=O)ccc1Nc1c2ccccc2nc2cc(N=[N+]=[N-])ccc12.Cl`: the Blockage activity result in data set [1], in [4], in data set [6], in [8], in data set [11] and in [12] was “Light activation” throughout. Further, the Blockage activity result in [13], in [14], in [15], in data set [18] and in [19] was “Light activation” throughout. Besides, the Mutation frequency is on record as 504 10e6 F in data set [2] and 640 10e6 F in data set [23]. The Viability in data set [3] was 57; in [20], 66.7. The results for the Mean value in [5], in data set [7] and in [21] were 114.3, 95 and 63, respectively. Also, the Relative toxicity in [9] was determined as 55; in [17], 65. For the same compound, the half-life in data set [10] was over 14 days. The same compound yielded a Relative activity in data set [16] of 53. The Induced frequency in [22] is 366.
